# What was measured:
# [1] = target: T1, MAO A (monoamine oxidase A) (Rattus norvegicus, UniProt P21396); assay: (§1) Inhibitory activity against monoamine oxidase A (MAO A) from rat brain using a radiometric procedure with [3H]5-HT at 10 uM; settings: rat brain monoamine oxidase A preparation, probe [3H]5-HT
# T1 sequence (P21396 whole entry): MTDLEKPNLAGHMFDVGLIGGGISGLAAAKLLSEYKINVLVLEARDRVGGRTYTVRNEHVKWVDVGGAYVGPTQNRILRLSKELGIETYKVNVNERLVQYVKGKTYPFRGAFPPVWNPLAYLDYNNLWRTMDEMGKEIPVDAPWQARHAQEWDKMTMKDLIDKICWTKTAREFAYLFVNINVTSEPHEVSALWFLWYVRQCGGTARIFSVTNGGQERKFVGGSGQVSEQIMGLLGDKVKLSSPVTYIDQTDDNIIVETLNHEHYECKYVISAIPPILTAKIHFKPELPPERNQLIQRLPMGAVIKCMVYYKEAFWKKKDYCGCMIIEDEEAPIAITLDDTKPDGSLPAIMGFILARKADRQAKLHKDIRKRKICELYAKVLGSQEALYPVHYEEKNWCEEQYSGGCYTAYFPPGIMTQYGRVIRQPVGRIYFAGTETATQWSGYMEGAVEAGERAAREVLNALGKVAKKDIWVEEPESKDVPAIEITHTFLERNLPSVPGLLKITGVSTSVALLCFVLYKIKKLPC
# Method in brief: (§2)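 Rat brain mitochondrial MAO extract was preincubated with or without inhibitor for 15 min at 37 °C in 50 mM potassium phosphate, pH 7.4. […] Blanks contained 2 mM pargyline. Reactions were stopped with HCl, products extracted into ethyl acetate/toluene and counted by scintillation. Triplicates were averaged as % inhibition, and IC50 was taken from % inhibition vs log concentration.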
# [2] = target: T2, MAO B (monoamine oxidase B) (Rattus norvegicus, UniProt P19643); assay: (§3) Inhibitory activity against monoamine oxidase B (MAO B) from rat brain using a radiometric procedure with [14C]phenylethylamine at 1 uM; settings: rat brain monoamine oxidase B preparation, probe [14C]phenylethylamine
# T2 sequence (P19643 whole entry): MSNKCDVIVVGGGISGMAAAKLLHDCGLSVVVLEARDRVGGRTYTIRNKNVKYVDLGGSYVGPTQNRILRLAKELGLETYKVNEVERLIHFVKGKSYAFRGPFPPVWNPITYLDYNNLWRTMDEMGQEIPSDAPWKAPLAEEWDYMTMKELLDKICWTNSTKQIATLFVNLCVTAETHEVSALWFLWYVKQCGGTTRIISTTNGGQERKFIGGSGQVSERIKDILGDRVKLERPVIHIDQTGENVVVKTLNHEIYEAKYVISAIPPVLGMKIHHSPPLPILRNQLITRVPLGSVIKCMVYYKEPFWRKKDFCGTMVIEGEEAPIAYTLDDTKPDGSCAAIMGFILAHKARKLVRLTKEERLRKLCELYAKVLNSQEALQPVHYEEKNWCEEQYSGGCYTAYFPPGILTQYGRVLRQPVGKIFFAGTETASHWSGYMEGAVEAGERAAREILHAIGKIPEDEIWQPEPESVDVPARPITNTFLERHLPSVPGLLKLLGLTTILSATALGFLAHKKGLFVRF
# Method in brief: (§4)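 Rat brain mitochondrial MAO extract was preincubated ± inhibitor for 15 min at 37 °C in 50 mM potassium phosphate, pH 7.4. […] Pargyline (2 mM) defined blanks. Acid stop, ethyl acetate/toluene extraction and scintillation counting followed. Triplicate means gave % inhibition, and IC50 was extrapolated from % inhibition vs log concentration plots.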
# [3] = target: T1, MAO A (monoamine oxidase A); assay: (§5) Inhibitory activity against monoamine oxidase A (MAO A) from rat brain using a radiometric procedure with [3H]5-HT at 1 uM; settings: rat brain monoamine oxidase A preparation, probe [3H]5-HT; method in brief: as §2
# [4] = target: T1, MAO A (monoamine oxidase A); assay: Inhibitory activity against monoamine oxidase A (MAO A) from rat brain using a radiometric procedure with [3H]- serotonin at 1 uM; settings: rat brain monoamine oxidase A preparation, probe [3H]-serotonin; method in brief: as §2
# [5] = target: T2, MAO B (monoamine oxidase B); assay: Inhibitory activity against monoamine oxidase B (MAO B) from rat brain using a radiometric procedure with [14C]- phenethylamine at 1 uM; settings: rat brain monoamine oxidase B preparation, probe [14C]-phenethylamine; method in brief: as §4
# [6] = target: T3, Amine oxidase [flavin-containing] B (Rattus norvegicus, UniProt P19643); assay: as §3; method in brief: as §4
# T3 sequence (P19643 whole entry): T2 sequence (P19643 whole entry)
# [7] = target: T4, Amine oxidase [flavin-containing] A (Rattus norvegicus, UniProt P21396); assay: as §5; method in brief: as §2
# T4 sequence (P21396 whole entry): T1 sequence (P21396 whole entry)
# [8] = target: T4, Amine oxidase [flavin-containing] A; assay: Inhibitory activity against monoamine oxidase A (MAO A) from rat brain using a radiometric procedure with [3H]5-HT; method in brief: as §2
# [9] = target: T4, Amine oxidase [flavin-containing] A; assay: Inhibitory activity against monoamine oxidase A (MAO A) from rat brain using a radiometric procedure with [3H]- serotonin.; method in brief: as §2
# [10] = target: T3, Amine oxidase [flavin-containing] B; assay: Inhibitory activity against monoamine oxidase B (MAO B) from rat brain using a radiometric procedure with [14C]- phenethylamine.; method in brief: as §4
# [11] = target: T2, MAO B (monoamine oxidase B); assay: Inhibitory activity against monoamine oxidase B (MAO B) from rat brain using a radiometric procedure with [14C]phenylethylamine at 0.3 uM; settings: rat brain monoamine oxidase B preparation, probe [14C]phenylethylamine; method in brief: as §4
# [12] = target: T2, MAO B (monoamine oxidase B); assay: Inhibitory activity against monoamine oxidase B (MAO B) from rat brain using a radiometric procedure with [14C]- phenethylamine at 10 uM; settings: rat brain monoamine oxidase B preparation, probe [14C]-phenethylamine; method in brief: as §4
# [13] = target: T2, MAO B (monoamine oxidase B); assay: (§6) Inhibitory activity against monoamine oxidase B (MAO B) from rat brain using a radiometric procedure with [14C]phenylethylamine at 10 uM; settings: rat brain monoamine oxidase B preparation, probe [14C]phenylethylamine; method in brief: as §4
# [14] = target: T3, Amine oxidase [flavin-containing] B; assay: Inhibitory activity against monoamine oxidase B (MAO B) from rat brain using a radiometric procedure with [14C]- phenethylamine at<10 uM; method in brief: as §4
# [15] = target: T1, MAO A (monoamine oxidase A); assay: Inhibitory activity against monoamine oxidase A (MAO A) from rat brain using a radiometric procedure with [3H]- serotonin at 10 uM; settings: rat brain monoamine oxidase A preparation, probe [3H]-serotonin; method in brief: as §2
# [16] = target: T3, Amine oxidase [flavin-containing] B; assay: as §6; method in brief: as §4
# [17] = target: T4, Amine oxidase [flavin-containing] A; assay: as §1; method in brief: as §2
# [18] = target: T2, MAO B (monoamine oxidase B); assay: Inhibitory activity against monoamine oxidase B (MAO B) from rat brain using a radiometric procedure with [14C]phenylethylamine at 0.1 uM; settings: rat brain monoamine oxidase B preparation, probe [14C]phenylethylamine; method in brief: as §4
# [19] = target: T2, MAO B (monoamine oxidase B); assay: Inhibitory activity against monoamine oxidase B (MAO B) from rat brain using a radiometric procedure with [14C]- phenethylamine at 0.1 uM; settings: rat brain monoamine oxidase B preparation, probe [14C]-phenethylamine; method in brief: as §4
# [20] = target: T1, MAO A (monoamine oxidase A); assay: Inhibitory activity against monoamine oxidase A (MAO A) from rat brain using a radiometric procedure with [3H]- serotonin at 0.1 uM; settings: rat brain monoamine oxidase A preparation, probe [3H]-serotonin; method in brief: as §2
compound,measurement,setting,value
Nc1ccc2[nH]c(=O)c3ccccc3c2c1,inhibition,[1],0%
CC(=O)Nc1ccc2[nH]c(=O)c3ccccc3c2c1,inhibition at 1 µM,[2],11%
same,inhibition,[3],0%
CC(=O)Nc1ccc2[nH]ccc2c1,inhibition at 1 µM,[4],0%
same,inhibition at 1 µM,[5],0%
CC(=O)Nc1ccc2c(c1)S(=O)(=O)c1ccccc1N2C,inhibition at 1 µM,[2],18%
same,inhibition,[3],60%
CCCC(=O)Nc1ccc2c(c1)[nH]c1ccccc12,inhibition,[3],36%
CC(=O)Nc1ccc2c3ccccc3n(CCCN3CCN(C)CC3)c2c1,inhibition,[1],80%
CC(=O)Nc1ccc2[nH]c(C)c(C)c2c1,inhibition,[6],42%
same,inhibition,[7],< 1%
CC(=O)NCCc1ccc2c(c1)c1ccccc1n2C,inhibition at 1 µM,[2],0%
same,inhibition,[3],50%
CC(=O)Nc1ccc2c(c1)S(=O)(=O)c1ccccc1C2,inhibition at 1 µM,[2],49%
same,inhibition,[3],17%
CC(=O)Nc1ccc2c(c1)C(O)c1ccccc1-2 (centres undefined),IC50,[8],300 nM
CC(=O)Nc1ccc2c(c1)c(O)nc1ccccc12,inhibition at 1 µM,[2],0%
same,inhibition,[3],55%
CC(=O)Nc1ccc2c(c1)C(=O)c1ccccc1C2=O,IC50,[9],160 nM
same,IC50,[10],3.5 µM
CC(=O)Nc1ccc2c(O)c3ccccc3nc2c1,inhibition at 1 µM,[2],21%
same,inhibition,[3],72%
CC(=O)Nc1ccc2c(c1)oc(=O)c1ccccc12,inhibition at 1 µM,[5],8%
same,IC50,[9],40 nM
CCC(=O)Nc1ccc2c(c1)-c1ccccc1S2(=O)=O,IC50,[8],1200 nM
CC(=O)Nc1ccc2c(c1)N(C(C)=O)CC2,inhibition at 1 µM,[2],-27%
same,inhibition,[3],37%
CCc1ccc2c(c1)C(=O)c1ccc(NC(C)=O)cc1S2(=O)=O,IC50,[8],10 nM
same,inhibition at 0.3 µM,[11],15%
CC(=O)Nc1ccc2c3c([nH]c2c1)CCCC3,inhibition at 1 µM,[2],0%
same,inhibition,[3],35%
CC(=O)Nc1ccc2c(c1)C(=O)c1ccccc1-2,inhibition at 1 µM,[2],3%
same,IC50,[8],40 nM
O=CNc1ccc2c(c1)[nH]c1ccccc12,IC50,[8],1100 nM
Nc1ccc2c(c1)-c1ccccc1S2(=O)=O,IC50,[8],1000 nM
CC(=O)Nc1ccc2[nH]c3ccccc3c2c1,inhibition at 10 µM,[12],37%
CCCc1ccc2c(c1)S(=O)(=O)c1cc(NC(C)=O)ccc1C2=O,inhibition at 10 uM,[13],-7%
same,IC50,[8],20 nM
CC(=O)Nc1cc2c(ccc3ccccc32)oc1=O,inhibition at 1 µM,[4],10%
same,inhibition at 1 µM,[5],12%
CC(=O)N(C)c1ccc2c(c1)-c1ccccc1S2(=O)=O,inhibition,[3],0%
CC(=O)Nc1cc2ccccc2oc1=O,inhibition,[14],53%
same,inhibition at 1 µM,[4],5%
CC(=O)Nc1ccc(Nc2ccccc2)c(NC(C)=O)c1,inhibition at 10 µM,[15],4%
same,inhibition at 10 µM,[12],4%
CC(=O)Nc1ccc2c(c1)oc1ccccc12,IC50,[8],300 nM
CC(=O)Nc1ccc2c(c1)S(=O)(=O)c1ccccc1C2=O,inhibition at 1 µM,[2],-1%
same,IC50,[8],60 nM
CC(=O)Nc1ccc2c(c1)C(=O)c1cc([N+](=O)[O-])ccc1-2,IC50,[8],1300 nM
CC(=O)Nc1ccc2c(c1)S(=O)(=O)c1ccc(C)cc1C2=O,IC50,[8],700 nM
CC(=O)Nc1nc2cc(C)c(C)cc2[nH]1,inhibition at 10 uM,[13],18%
same,inhibition,[1],50%
CC(=O)Nc1ccc2c(c1)CCC2,inhibition at 1 µM,[2],37%
same,inhibition,[3],13%
CC(=O)Nc1ccc2c(cnn2C(C)=O)c1,inhibition at 1 µM,[4],4%
same,inhibition at 1 µM,[5],27%
CC(=O)Nc1ccc2c(c1)S(=O)(=O)c1ccccc1N2,inhibition,[16],22%
same,inhibition,[17],74%
CC(=O)Nc1cccc(Nc2ccccc2)c1,inhibition at 10 µM,[15],44%
O=CN(C=O)c1ccc2c(c1)S(=O)(=O)c1ccccc1C2=O,inhibition at 10 uM,[13],3%
same,inhibition,[1],18%
CC(=O)Nc1ccc2c(c1)S(=O)(=O)c1ccccc1O2,inhibition at 0.1 µM,[18],0%
same,IC50,[8],14 nM
CC(=O)Nc1ccc2c(c1)[nH]c1ccc(Br)cc12,inhibition,[3],61%
NC(=O)Nc1ccc2c(c1)[nH]c1ccccc12,inhibition at 1 µM,[2],26%
same,inhibition,[3],74%
CC(=O)Nc1nc2ccccc2[nH]1,inhibition at 10 uM,[13],-2%
same,inhibition,[1],8%
CC(=O)Nc1ccc2c3ccccc3n(C)c2c1,IC50,[8],30 nM
CC(=O)NCc1ccc2c(c1)c1ccccc1n2C,inhibition at 1 µM,[2],30%
same,inhibition,[3],16%
CC(=O)Nc1ccc2c(c1)-c1ccccc1S2(=O)=O,inhibition at 1 µM,[2],13%
same,IC50,[8],260 nM
NC(=O)Nc1ccccc1-c1ccccc1,inhibition at 10 uM,[13],13%
same,inhibition,[1],22%
CC(=O)Nc1ccc2c(c1)COCO2,inhibition at 10 uM,[13],22%
same,inhibition,[1],42%
CC(=O)Nc1nc2cc(C)c(C)cc2s1,inhibition at 10 uM,[13],38%
same,inhibition,[1],54%
O=CNc1ccc2c(c1)-c1ccccc1S2(=O)=O,IC50,[8],1000 nM
CC(=O)Nc1ccc2c(c1)C(=O)c1ccccc1S2(=O)=O,inhibition at 1 µM,[2],39%
same,IC50,[8],120 nM
CC(=O)Nc1ccc2c3c([nH]c2c1)CCC(C)(C=O)C3 (centres undefined),inhibition at 1 µM,[4],0%
same,inhibition at 1 µM,[5],11%
CC(=O)Nc1cccc2c1C(=O)c1ccccc1C2=O,inhibition at 1 µM,[4],12%
CNc1ccc2c(c1)-c1ccccc1S2(=O)=O,inhibition,[3],34%
CC(=O)Nc1ccc2oc(=O)c3ccccc3c2c1,inhibition at 0.1 µM,[19],23%
same,inhibition at 0.1 uM,[20],10%
CC(=O)Nc1ccc(Oc2ccc(CS(C)(=O)=O)cc2)cc1,inhibition at 1 µM,[2],25%
same,inhibition,[3],31%
CC(=O)Nc1ccc2c(c1)S(=O)(=O)c1cc(NC(C)=O)ccc1N2C,inhibition,[6],7%
same,inhibition,[7],2%
CC(=O)NC(C)c1ccc2c(c1)[nH]c1ccccc12 (centres undefined),inhibition at 1 µM,[2],20%
same,inhibition,[3],7%

# Source: ChEMBL document CHEMBL1127802, “Selective inhibitors of monoamine oxidase. 2. Arylamide SAR” (J Med Chem, 1994)
